p-CIP stab down = p/CIP-EGFP fusion destabilizers, primary screen, fluorescence, F442A cells | 16 h | decrease of EGFP signal, % at 10 µM | hit rate 0.01% among 290,000 | AID 1984, 2009;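 active means EGFP signal decrease of at least 30% at 10 µM or well 3 SD below plate mean, unless failing retest; inactive means the rest, including hits failing retest or dose response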
NCF1 inh = p47phox/p22phox peptide binding inhibitors, primary screen, biochemical, uHTS, NADPH oxidase regulatory subunit; Neutrophil cytosol factor 1 (Homo sapiens), P14598; fluorescence polarization, 2 h; inhibition, % at 24.7 µM; hit rate 0.53% among 220,000;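 active means inhibition above about 30%, limit read from the data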
Target sequence (P14598 whole entry, looked up): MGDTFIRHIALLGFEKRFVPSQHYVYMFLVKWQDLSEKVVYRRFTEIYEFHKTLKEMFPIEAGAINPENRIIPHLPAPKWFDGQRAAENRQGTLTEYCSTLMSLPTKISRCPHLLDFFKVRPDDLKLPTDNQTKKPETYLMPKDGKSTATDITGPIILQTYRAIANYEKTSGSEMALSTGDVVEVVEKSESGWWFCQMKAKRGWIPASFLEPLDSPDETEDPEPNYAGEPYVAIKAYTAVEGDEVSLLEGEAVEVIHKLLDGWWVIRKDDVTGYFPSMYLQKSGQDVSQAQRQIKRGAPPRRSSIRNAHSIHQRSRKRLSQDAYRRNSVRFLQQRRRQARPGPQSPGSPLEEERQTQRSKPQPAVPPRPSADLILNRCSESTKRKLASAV
Dynein cargo inh = inhibitors of GR-EGFP nuclear translocation, primary screen, dynein cargo transport inhibitor project, imaging, high-content, 3617.4 mouse cells. test concentration mostly 20 µM; stimulated with dexamethasone, 1 µM; hits give low values. z-score, hits read low. hit rate 0.47% among 220,000. AID 1381, 2008;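 active means plate z-score of nuclear minus cytoplasmic receptor signal below a set negative limit, without overly bright fluorescence or cell loss, cut at about -3.5 in these data, passing the limit was not always enough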;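 further: z-score of nuclear minus cytoplasmic ring GR-EGFP intensity difference per well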
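Buffer or medium: tet-free medium with charcoal-stripped serum / Also added: dexamethasone agonist, 1.0 µM final, for 30 min / Timing: induction 48 h, compound 1 h, agonist 30 min / Measured by: high-content fluorescence imaging after fixation / Read-out: nuclear-to-cytoplasmic GR-EGFP distribution per well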
RAM inhibit = inhibitors of the yeast RAM network, primary screen, dse1pr::URA3 reporter, 5-FOA selection | hit rate 1.8% among 190,000 | S. cerevisiae dse1pr::URA3 reporter, 5-FOA growth OD615, 2 d; analog-sensitive cbk1-as2 kinase mutant strain | inhibition, % at 50 µM;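 active means inhibition above a set limit, 3 SD over mean compound inhibition, cut at about 8.4% in these data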;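 further: inhibition rescues growth on 5-FOA so higher OD means more RAM inhibition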
Each line names hits and unclear results; the compound was inactive in the other large screens; ! = a repeat was not active. This is a sample that favours compounds with a hit; in the whole collection about 1.9% have one here.

CCOc1cc(N2CCOCC2)c(OCC)cc1NC(=O)CN1C(=O)C2C3C=CC(C3)C2C1=O (stereo not drawn)	none
CCc1ccc(N(C(=O)Cc2cccs2)C(C(=O)NC2CCCCC2)c2cn(C)nc2C)cc1 (stereo not drawn)	RAM inhibit 8.5
N#Cc1cc2c(nc1SCc1ccccc1)CCCCC2	none
C/C(=N\NC(=S)NCc1ccccc1)c1ccc(Br)cc1	RAM inhibit 9.9
COc1ccccc1OCC(=O)Sc1ccc(C)cc1	none
COc1ccc(S(=O)(=O)N2CCCCCC2)cc1N(C)S(=O)(=O)c1ccccc1	RAM inhibit 10.3
COc1ccc(C=C(c2ccc(OC)cc2)c2ccc(OC)cc2)cc1	RAM inhibit 8.5
CCNC(=S)N(CCc1c(C)[nH]c2ccc(C)cc12)Cc1cccs1	none
CC1(C)CC(=O)C2=C(C1)Nc1cc3c(cc1C2c1ccc2c(c1)OCO2)OCO3 (stereo not drawn)	NCF1 inh 59
CCC(=O)c1ccc(Oc2ccc(C(=O)c3ccc(C)cc3)cc2[N+](=O)[O-])cc1	RAM inhibit 11.4
O=C(NC1CCCCC1)N(Cc1nc2ccccc2c(=O)[nH]1)C1CCCC1	NCF1 inh 31.0
CCOC(=O)C1CCCN(C(=O)c2[nH]c3ccc(OC)cc3c2C)C1 (stereo not drawn)	none (no result: NCF1 inh, Dynein cargo inh, RAM inhibit)
Cc1nn(C(=O)CCC(=O)NCCc2ccccc2)c2ccccc12	none (no result: NCF1 inh, Dynein cargo inh, RAM inhibit)
CCC(=O)N(CCC(c1ccccc1)c1ccco1)Cc1cccs1 (stereo not drawn)	none
CC(=O)Nc1nonc1NC(C)=O	none
O=C(Nc1ccc(S(=O)(=O)NC2=NCCCCC2)cc1)c1cc(S(=O)(=O)N2CCOCC2)ccc1F	none (no result: NCF1 inh, Dynein cargo inh, RAM inhibit)
O=[N+]([O-])c1cc(C(F)(F)F)ccc1Sc1nccn1Cc1ccccc1	none
O=C(Nc1ccc(O)cc1)C1CC=CCC1 (stereo not drawn)	NCF1 inh 56.4
C=CCn1c(NS(=O)(=O)c2ccccc2)c(S(=O)(=O)c2ccc(C)cc2)c2nc3ccccc3nc21	RAM inhibit 11
c1coc(CSc2ncnc3c2oc2ccccc23)c1	none (no result: RAM inhibit)
COc1cccc(OCCn2cc(C(=O)c3ccco3)c3ccccc32)c1	RAM inhibit 10
O=C(Nc1cccc2cccnc12)c1ccc2c(c1)OCCO2	none
CC(C)CN1CCCC(N2CCN(c3cccc(Cl)c3)CC2)C1 (stereo not drawn)	none (no result: NCF1 inh, Dynein cargo inh, RAM inhibit)
Cc1ccc2c(c1)sc(-c1ccc(N(C)C)cc1)[n+]2C	none (no result: NCF1 inh, Dynein cargo inh, RAM inhibit)
CC(C)OC(=O)c1cccc2c1C(=O)c1ccccc1-2	NCF1 inh 50 (no result: RAM inhibit)
O=C(O)COc1ccccc1C(Nc1cccnc1)c1cc(Cl)c2cccnc2c1O (stereo not drawn)	none
CCOC(=O)c1sc(NC(=O)c2ccc(S(=O)(=O)N(C)C)cc2)nc1C	RAM inhibit 10.1
Cc1ccc(NC(=O)NNC(=O)c2ccc3c(c2)NC(=O)C(C)(C)O3)cc1	none (no result: NCF1 inh, Dynein cargo inh, RAM inhibit)
CCc1cc(C(=O)OC)c(NC(=O)c2cc(Br)cs2)s1	RAM inhibit 10
O=C(OCc1cccc([N+](=O)[O-])c1)c1ccc2ccccc2n1	RAM inhibit 9.6
O=C(CSc1nc2ccccc2s1)c1cc2ccccc2o1	RAM inhibit 9.4
CCOC(=O)Cn1nc(C)n(-c2ccccc2)c1=O	none
O=C(OCC(=O)c1ccc(S(=O)(=O)N2CCCC2)cc1)C1=COCCO1	NCF1 inh active
O=C(NC1CCCCC1)C(c1ccncc1)N(Cc1ccc(F)cc1)C(=O)c1ccccn1 (stereo not drawn)	none (no result: NCF1 inh, Dynein cargo inh, RAM inhibit)
COc1ccc(-n2nnnc2SCC(=O)c2cc3ccccc3o2)cc1	RAM inhibit 8.5
CCn1c(=O)c2ccccc2n(Cc2ccccc2C)c1=O	none (no result: NCF1 inh, Dynein cargo inh, RAM inhibit)
CCOC(=O)C1CCN(C(=O)CCC2CCCC2)CC1	none (no result: NCF1 inh, Dynein cargo inh, RAM inhibit)
COc1ccccc1/C=C/C(=O)c1cc(Br)ccc1OC(=O)c1ccco1	Dynein cargo inh -5.32 (no result: p-CIP stab down, NCF1 inh, RAM inhibit)
COc1ccccc1NC(=O)COC(=O)C12CC3CC(CC(Cl)(C3)C1)C2	RAM inhibit 11
CCOC(=O)Cn1cc(/C=C/[N+](=O)[O-])c2ccccc21	none
CCN(Cc1ccccc1)c1ccc(/C=N/N=C(N)N)cc1	NCF1 inh 47
COC(=O)c1cc(NC(=O)N2c3ccccc3Sc3ccccc32)cc(C(=O)OC)c1	RAM inhibit 9.8
COc1ccc(C)cc1N(C(=O)c1ccco1)C(C(=O)NC1CCCC1)c1cc(OC)c(OC)c(OC)c1 (stereo not drawn)	none (no result: NCF1 inh, Dynein cargo inh, RAM inhibit)
CCOc1ccc(C(Nc2cccnc2)c2cc(Cl)c3cccnc3c2O)cc1 (stereo not drawn)	NCF1 inh 40
Cn1cc(Br)c(C(=O)NC2CCCCCC2)n1	none (no result: NCF1 inh, Dynein cargo inh, RAM inhibit)
COc1ccc(NC(=O)COC(=O)C23CC4CC(CC(Cl)(C4)C2)C3)c(OC)c1	none
COc1ccc(OC)c2c1C(=O)c1ccccc1C2=O	NCF1 inh 36
CCCCN(C)S(=O)(=O)c1cc(Br)cc2c1N(C(=O)C1CC1)CC2	RAM inhibit 9.2
CCN1/C(=C/c2ccc3cc(C)ccc3[n+]2CC)Sc2ccccc21	Dynein cargo inh -5.15
O=[N+]([O-])c1ccc(N/N=C\c2cccn2-c2ccccc2)nc1	NCF1 inh 38
CCc1cc2ccc(C)cc2nc1SCC(=O)Nc1cc(OC)c(OC)cc1C(=O)O	none
Cc1cc(=O)oc2cc(OCCSc3nnc(-c4ccccc4)o3)ccc12	RAM inhibit 10.7
COC(=O)c1ccc(C(=O)OC)c(NC(=O)N2c3ccccc3Sc3ccccc32)c1	none
Cc1cccc(C(=O)N=c2sccn2C)c1[N+](=O)[O-]	none (no result: NCF1 inh, Dynein cargo inh, RAM inhibit)
CC(CNC(=O)C1CCCN(S(=O)(=O)N2CCOCC2)C1)c1ccccc1 (stereo not drawn)	none (no result: NCF1 inh, Dynein cargo inh, RAM inhibit)
O=C(CSCc1ccccc1Br)Nc1ccccc1	none (no result: NCF1 inh, Dynein cargo inh, RAM inhibit)
COc1ccc(S(=O)(=O)N2CCc3cc4c(cc3C2C)OCCCO4)cc1 (stereo not drawn)	none (no result: NCF1 inh, Dynein cargo inh, RAM inhibit)
COc1ccc(-c2nn(CCC#N)cc2C(=O)Nc2cccc(C(=O)O)c2)cc1OC	none (no result: NCF1 inh, Dynein cargo inh, RAM inhibit)
O=C1Nc2ccc(F)cc2C12Nc1ccccc1-c1nnc(SCc3ccccc3F)nc1O2 (stereo not drawn)	NCF1 inh 43
CC(C)C[C@H](N)c1nnc(S(=O)(=O)Cc2ccc(F)cc2)o1	Dynein cargo inh -3.73
CC(C)C[C@H](N)c1nnc(SCC(=O)Nc2ccc(Br)cc2)o1	none (no result: NCF1 inh, Dynein cargo inh, RAM inhibit)
CCN(CC)S(=O)(=O)c1ccc(Cl)c(NC(=O)COc2ccccc2[N+](=O)[O-])c1	RAM inhibit 8.8
COc1ccc(CC(=O)NC(C)C2COc3ccccc3O2)cc1OC (stereo not drawn)	none
CCOC(=O)c1cnc(SC)nc1Oc1cccc(NC(=O)c2cccc(Cl)c2Cl)c1	RAM inhibit 9.4
Cc1ccc(NC(=S)/N=C(\N)Nc2nc(C)c3cc(C)c(C)cc3n2)cc1C	none
Cc1ccc(OCC(=O)NC(=S)Nc2ccc(Br)cn2)cc1C	RAM inhibit 9.5
CCN(CC)S(=O)(=O)c1ccc2c(c1)C(=NO)c1cc(S(=O)(=O)N(CC)CC)ccc1-2	RAM inhibit 10
Cn1nc(C(=O)OCc2ccc(F)cc2)c2ccccc2c1=O	RAM inhibit 10

Compound activity deposited in PubChem BioAssay by several laboratories.
